Measured values taken from article PMC5987874 (The Journal of General Physiology, 2018).
Substitutions are numbered along the chain they refer to. Like-named read-outs stand apart in the source and are kept apart here.

Legend:
Test in all cases: Whole-cell voltage clamp, Zn^2+ modulation of GAQ gating
Type in all cases: cell-based
human Hv1 H140A-D185H = target: T1, human Hv1 H140A-D185H (Homo sapiens, UniProt Q96D96, D185H/H140A)
T1 sequence (Q96D96 1-273 H140A/D185H): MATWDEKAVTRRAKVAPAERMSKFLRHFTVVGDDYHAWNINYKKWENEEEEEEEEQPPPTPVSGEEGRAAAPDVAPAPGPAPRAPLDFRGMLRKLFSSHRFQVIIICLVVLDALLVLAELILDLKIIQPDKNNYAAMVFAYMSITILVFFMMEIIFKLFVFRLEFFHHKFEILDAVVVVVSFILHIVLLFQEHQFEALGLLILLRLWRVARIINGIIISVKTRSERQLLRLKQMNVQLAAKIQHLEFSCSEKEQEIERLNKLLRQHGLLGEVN
Summary of the method: (§1)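 Whole-cell patch clamp at ~21°C. Pipette and bath (mM): ~80 TMA-MeSO3, 100 Bis-Tris, 8 HCl, pH 6.5, 310–320 mOsm. ZnCl2 was diluted into bath solution and applied by gravity superfusion, at least 2 min per change. Test step voltage was set per construct from its V0.5. G_STEP = end-of-step current/(V−V_REV). Effect = 1 − G_Zn/G_control, fitted to the Hill equation. IC50 and nH are means ± SEM from separate cells. ΔpIC50 was tested by unpaired t test, P<0.05.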

human Hv1 D123H-H193A = target: T2, human Hv1 D123H-H193A (Homo sapiens, UniProt Q96D96, D123H/H193A)
T2 sequence (Q96D96 1-273 D123H/H193A): T1 sequence (Q96D96 1-273 H140A/D185H) with D123H, A140H, H185D, H193A
Summary of the method: as §1

human Hv1 D112H = target: T3, human Hv1 D112H (Homo sapiens, UniProt Q96D96, D112H)
T3 sequence (Q96D96 1-273 D112H): T1 sequence (Q96D96 1-273 H140A/D185H) with D112H, A140H, H185D
Summary of the method: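 Zn2+ effect was read from tail current, not end-of-step current. Whole-cell recording at ~21°C with pH 6.5 pipette and bath solutions (mM: ~80 TMA-MeSO3, 100 Bis-Tris, 8 HCl). ZnCl2 was diluted in bath solution and gravity-superfused, at least 2 min per change. Concentration–response was fitted to the Hill equation, with IC50 values from separate cells. ΔpIC50 was compared by unpaired Student's t test, P<0.05.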

[1] = target: T4, human Hv1 E119A (E^1.58A) (Homo sapiens, UniProt Q96D96, E119A)
T4 sequence (Q96D96 1-273 E119A): T1 sequence (Q96D96 1-273 H140A/D185H) with E119A, A140H, H185D
Summary of the method: as §1

[2] = target: T5, human Hv1 E119H-H140A-D185H-H193A (Homo sapiens, UniProt Q96D96, D185H/E119H/H140A/H193A)
T5 sequence (Q96D96 1-273 E119H/H140A/D185H/H193A): T1 sequence (Q96D96 1-273 H140A/D185H) with E119H, H193A
Summary of the method: as §1

[3] = target: T6, human Hv1 D123H (D^1.62H) (Homo sapiens, UniProt Q96D96, D123H)
T6 sequence (Q96D96 1-273 D123H): T1 sequence (Q96D96 1-273 H140A/D185H) with D123H, A140H, H185D
Summary of the method: as §1

[4] = VSTEP 120 mV, calculated as log (IC50)
[5] = VSTEP 80 mV, calculated as log (IC50)
[6] = read-out: IC50, fit of the mean data to a Hill function, Fig. 4B
[7] = read-out: Mean IC50 @ VSTEP, VSTEP 80 mV, pH 6.5, mean of fits in separate cells

[Cl-].[Cl-].[Zn+2] [Zn^2+, ZnCl2]
nH, fit of the mean data to a Hill function (human Hv1 H140A-D185H; Fig. 4D): 0.6 | Mean ΔpIC50 = (pIC50_1 - pIC50_2) (human Hv1 H140A-D185H; H140A-D185H vs D185H): −0.42 | Mean ΔpIC50 = (pIC50_1 - pIC50_2) (human Hv1 H140A-D185H; H140A-D185H vs H140A): 0.54 | Hill value (human Hv1 H140A-D185H; VSTEP 120 mV): 0.81 | pIC50 (human Hv1 H140A-D185H; [4]): −4.96 | IC50 (human Hv1 H140A-D185H; read-out: IC50, fit of the mean data to a Hill function, Fig. 4D): 18 µM | Mean ΔpIC50 = (pIC50_1 - pIC50_2) (human Hv1 D123H-H193A; D123H-H193A vs H193A): 0.47 | nH, fit of the mean data to a Hill function (human Hv1 D123H-H193A; Fig. 4B): 0.9 | Hill value (human Hv1 D123H-H193A; VSTEP 80 mV): 1.06 | pIC50 (human Hv1 D123H-H193A; [5]): −4.54 | IC50 (human Hv1 D123H-H193A; [6]): 28.6 µM | IC50 (human Hv1 D123H-H193A; [7]): 36 µM | Mean ΔpIC50 = (pIC50_1 - pIC50_2) (human Hv1 D112H; D112H vs WT): −2.1 | Hill value (human Hv1 D112H; VSTEP 130 mV, determined from tail current): 0.56 | pIC50 (human Hv1 D112H; VSTEP 130 mV, determined from tail current, calculated as log (IC50)): −2.96 | IC50 (human Hv1 D112H; read-out: Mean IC50 @ VSTEP, VSTEP 130 mV, pH 6.5, determined from tail current): 1140 µM | Mean ΔpIC50 = (pIC50_1 - pIC50_2) ([1]; E119A vs WT): −0.28 | nH, fit of the mean data to a Hill function ([1]; Fig. 3C): 0.8 | Hill value ([1]; VSTEP 120 mV): 0.80 | pIC50 [1, 4]: 5.16 | IC50 ([1]; read-out: IC50, fit of the mean data to a Hill function, Fig. 3C): 6.7 µM | Mean ΔpIC50 = (pIC50_1 - pIC50_2) ([2]; E119H-H140A-D185H-H193A vs E119H-H140A-H193A): −0.25 | Mean ΔpIC50 = (pIC50_1 - pIC50_2) ([2]; E119H-H140A-D185H-H193A vs H140A-D185H-H193A): 1.75 | Hill value ([2]; VSTEP 120 mV): 0.72 | pIC50 [2, 4]: −4.90 | Mean ΔpIC50 = (pIC50_1 - pIC50_2) ([3]; D123H vs WT): 0.11 | nH, fit of the mean data to a Hill function ([3]; Fig. 4B): 0.8 | Hill value ([3]; VSTEP 80 mV): 0.95 | pIC50 [3, 5]: 5.56 | IC50 [3, 6]: 2.5 µM | IC50 [3, 7]: 4.3 µM
